Columns and labels:
Rattus norvegicus [1] = organism: Rattus norvegicus; experiment: G protein activation was measured by stimulation of [35S]GTP gamma-S binding to rat adipocyte membranes; type: functional
Rattus norvegicus [2] = organism: Rattus norvegicus; experiment: Relative intrinsic activity in stimulation of [35S]GTP gamma-S binding to rat adipocyte was determined; type: functional
In short: (§1)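 Relative intrinsic activity is maximal stimulation of [35S]GTPγS binding (0.2 nM) as a percentage of the maximum given by nicotinic acid, which is set at 100%. Rat membranes (adipocyte for line 3, spleen for line 4) at 1 to 1.5 µg protein were incubated 90 min at 25 °C with 10 µM GDP and 100 mM NaCl, then filtered. Values are arithmetic mean ± SEM.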

Rattus norvegicus [3] = organism: Rattus norvegicus; experiment: Potency required for stimulation of [35S]GTP gamma-S binding to rat spleen was determined; type: functional, organism-based
Rattus norvegicus [4] = organism: Rattus norvegicus; experiment: Relative intrinsic activity in stimulation of [35S]GTP gamma-S binding to rat spleen was determined; type: functional; in short: as §1

| Compound | EC50 (Rattus norvegicus [1]) [µM] | EC50 (Rattus norvegicus [3]) [µM] | RIA (Rattus norvegicus [2]) [%] | RIA (Rattus norvegicus [4]) [%] |
| --- | --- | --- | --- | --- |
| O=C(O)c1cc(Cc2ccccc2)n[nH]1 | 70.7 | 86.9 | 52.4 | 50.3 |
| CCCc1cc(C(=O)O)n[nH]1 | 6.1 | 5.09 | 53.5 | 69.9 |
| O=C(O)c1n[nH]c2c1CCCC2 | 85.1 | 64.6 |  | 47.2 |
| CC(C)c1cc(C(=O)O)n[nH]1 | 13.7 | 21.8 | 49.2 | 67.7 |
| O=C(O)c1n[nH]c2c1CCC2 | 6.44 | 6.97 | 51.7 | 55.9 |

Further compounds by falling EC50 (Rattus norvegicus [1]), results first:

| EC50 (Rattus norvegicus [1]) [µM] | EC50 (Rattus norvegicus [3]) [µM] | Compound | RIA (Rattus norvegicus [2]) [%] | RIA (Rattus norvegicus [4]) [%] |
| --- | --- | --- | --- | --- |
| 46.6 |  | O=C(O)c1cc(Cc2cccc(Cl)c2)n[nH]1 | 39.4 |  |
| 16 | 21.5 | O=C(O)c1cc[nH]n1 | 78.5 | 85.3 |
| 4.12 | 2.26 | CCCCc1cc(C(=O)O)n[nH]1 | 75.7 | 80.7 |
| 1.7 | 0.74 | O=C(O)c1cccnc1 [NIACIN] | 100 | 100 |

Source: ChEMBL document CHEMBL1145993, “Pyrazole derivatives as partial agonists for the nicotinic acid receptor” (J Med Chem, 2003)
